How the values were obtained:
Format in all cases: cell-based
[1] = biological target: T1, Nucleotide-binding oligomerization domain-containing protein 1 (Homo sapiens) (UniProt Q9Y239); assay: Antagonist activity at NOD1 in HEK-Blue hNOD1 cells assessed as inhibition of C12-iE-DAP-induced NFkappaB activation-mediated SEAP release at 5 uM preincubated for 3 hrs followed by C12-iE-DAP addition and measured after 20 hrs by spectrophotometric method relative to control; details: time 23.0 hrs
T1 sequence (whole entry): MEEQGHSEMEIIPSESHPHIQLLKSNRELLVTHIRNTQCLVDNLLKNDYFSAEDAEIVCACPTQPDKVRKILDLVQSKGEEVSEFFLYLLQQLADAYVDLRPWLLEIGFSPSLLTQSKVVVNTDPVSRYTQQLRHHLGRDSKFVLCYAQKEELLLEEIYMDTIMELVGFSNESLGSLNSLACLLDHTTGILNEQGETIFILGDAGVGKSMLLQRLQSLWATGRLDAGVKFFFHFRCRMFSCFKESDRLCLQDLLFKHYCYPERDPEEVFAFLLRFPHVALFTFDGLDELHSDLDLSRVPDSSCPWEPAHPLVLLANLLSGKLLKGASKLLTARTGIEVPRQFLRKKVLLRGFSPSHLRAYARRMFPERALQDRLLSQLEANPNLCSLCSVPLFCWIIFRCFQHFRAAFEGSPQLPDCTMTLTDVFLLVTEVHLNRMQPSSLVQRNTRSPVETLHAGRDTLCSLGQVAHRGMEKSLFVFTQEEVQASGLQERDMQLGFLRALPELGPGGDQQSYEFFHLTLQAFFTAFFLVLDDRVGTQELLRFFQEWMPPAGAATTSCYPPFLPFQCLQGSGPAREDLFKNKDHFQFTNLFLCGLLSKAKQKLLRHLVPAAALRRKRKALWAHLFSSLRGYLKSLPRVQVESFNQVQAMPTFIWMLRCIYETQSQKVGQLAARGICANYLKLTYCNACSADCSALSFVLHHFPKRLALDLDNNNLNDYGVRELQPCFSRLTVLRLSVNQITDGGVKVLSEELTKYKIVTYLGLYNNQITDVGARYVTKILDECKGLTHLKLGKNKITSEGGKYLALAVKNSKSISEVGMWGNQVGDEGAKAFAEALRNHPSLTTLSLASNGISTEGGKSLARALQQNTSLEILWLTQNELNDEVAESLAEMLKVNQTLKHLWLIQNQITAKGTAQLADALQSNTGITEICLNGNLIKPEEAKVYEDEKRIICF

[2] = biological target: T2, Nucleotide-binding oligomerization domain-containing protein 2 (Homo sapiens, UniProt Q9HC29); assay: Antagonist activity at NOD2 in HEK-Blue hNOD2 cells assessed as inhibition of MDP-induced NFkappaB activation-mediated SEAP release at 5 uM preincubated for 3 hrs followed by MDP addition and measured after 20 hrs by spectrophotometric method relative to control; details: time 23.0 hrs
[3] = biological target: T3, Nucleotide-binding oligomerization domain-containing protein 1 (Homo sapiens, UniProt Q9Y239); assay: Antagonist activity at NOD1 in HEK-Blue hNOD1 cells assessed as inhibition of C12-iE-DAP-induced NFkappaB activation-mediated SEAP release preincubated for 3 hrs followed by C12-iE-DAP addition and measured after 20 hrs by spectrophotometric method
T3 sequence (Q9Y239 whole entry): T1 sequence (whole entry)

[4] = biological target: T2, Nucleotide-binding oligomerization domain-containing protein 2; assay: Antagonist activity at NOD2 in HEK-Blue hNOD2 cells assessed as inhibition of MDP-induced NFkappaB activation-mediated SEAP release preincubated for 3 hrs followed by MDP addition and measured after 20 hrs by spectrophotometric method
Outline: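 HEK-Blue hNOD2 cells preincubated 3 h with a range of concentrations, then MDP 100 ng/mL for 20 h. SEAP quantified. SRB assay run to exclude cytotoxicity. IC50 by nonlinear semi-logarithmic fit, mean ± SD, n = 3.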

T2 sequence (Q9HC29 whole entry, the tested form may be a part): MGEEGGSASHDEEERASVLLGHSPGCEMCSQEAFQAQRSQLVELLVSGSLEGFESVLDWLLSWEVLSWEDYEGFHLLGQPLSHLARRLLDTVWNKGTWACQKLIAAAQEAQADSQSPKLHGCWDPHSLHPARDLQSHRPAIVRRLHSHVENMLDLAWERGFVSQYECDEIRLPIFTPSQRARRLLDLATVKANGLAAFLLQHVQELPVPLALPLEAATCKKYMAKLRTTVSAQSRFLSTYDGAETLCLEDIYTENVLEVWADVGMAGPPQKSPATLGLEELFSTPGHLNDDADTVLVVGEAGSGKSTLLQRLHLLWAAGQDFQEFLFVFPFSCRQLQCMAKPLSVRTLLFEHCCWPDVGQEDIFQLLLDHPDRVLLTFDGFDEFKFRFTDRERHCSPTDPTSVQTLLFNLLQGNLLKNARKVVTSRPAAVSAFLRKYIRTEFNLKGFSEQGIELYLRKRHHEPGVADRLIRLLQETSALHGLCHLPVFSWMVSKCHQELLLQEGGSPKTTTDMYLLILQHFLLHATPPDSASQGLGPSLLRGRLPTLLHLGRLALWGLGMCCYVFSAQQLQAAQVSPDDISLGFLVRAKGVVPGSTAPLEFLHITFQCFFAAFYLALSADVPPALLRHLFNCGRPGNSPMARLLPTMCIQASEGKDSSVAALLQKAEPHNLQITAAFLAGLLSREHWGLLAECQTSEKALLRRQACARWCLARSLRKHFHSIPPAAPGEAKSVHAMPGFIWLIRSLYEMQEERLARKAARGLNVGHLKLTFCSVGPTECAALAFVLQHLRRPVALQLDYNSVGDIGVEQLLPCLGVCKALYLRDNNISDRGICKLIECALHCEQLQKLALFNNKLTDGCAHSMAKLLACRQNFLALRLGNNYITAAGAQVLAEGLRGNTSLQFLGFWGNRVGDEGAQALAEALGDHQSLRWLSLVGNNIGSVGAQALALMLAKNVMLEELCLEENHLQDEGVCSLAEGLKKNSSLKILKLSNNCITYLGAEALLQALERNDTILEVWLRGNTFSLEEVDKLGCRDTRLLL

inhibition [1] [%]	SMILES	inhibition ([1]; filed as antagonist) [%]	IC50 [3] [nM]	also measured
–	COC(=O)Cn1cnc2cc(NC(=O)CCCOc3ccc(C#N)cc3)c(Oc3cccc(N(C)C)c3)cc2c1=O	48	–	–
19.4	CN(C)c1cccc(Oc2cc3c(=O)[nH]cnc3cc2NC(=O)c2ccc(C#N)cc2)c1	–	–	inhibition [2]: 13.1%
–	COC(=O)Cn1cnc2cc(NC(=O)COCc3ccc(C#N)cc3)c(Oc3cccc(N(C)C)c3)cc2c1=O	55.7	–	inhibition ([2]; filed as antagonist): 58.7%
-1.81	O=C(NCCCc1ccccc1)c1cc2nc[nH]c(=O)c2cc1-c1cccc(F)c1	–	–	–
–	COC(=O)Cn1cnc2cc(C(=O)NCCOCc3ccc(C(F)(F)F)cc3)c(-c3cccc(Cl)c3)cc2c1=O	82.4	1120	–
31.7	COC(=O)Cn1cnc2cc(NC(=O)c3ccc(C(F)(F)F)cc3)c(Oc3cccc(N(C)C)c3)cc2c1=O	–	–	–
–	O=C(NCCCc1ccc(Cl)cc1)c1cc2nc[nH]c(=O)c2cc1-c1cccc(Cl)c1	41.5	–	–
–	COC(=O)Cn1cnc2cc(NC(=O)CCCOc3ccc(C(F)(F)F)cc3)c(Oc3ccc(N(C)C)cc3)cc2c1=O	68.4	3870	–
–	COC(=O)Cn1cnc2cc(NC(=O)CCCOc3ccc(C(F)(F)F)cc3)c(Oc3cccc(N(C)C)c3)cc2c1=O	70.9	2650	–
–	COC(=O)Cn1cnc2cc(NC(=O)COCc3ccc(Cl)cc3)c(Oc3cccc(N(C)C)c3)cc2c1=O	69	4310	–
28.2	COC(=O)Cn1cnc2cc(NC(=O)CCCOc3ccc(C(F)(F)F)cc3)c(Oc3ccccc3)cc2c1=O	–	–	–
–	COC(=O)Cn1cnc2cc(C(=O)NCCCOc3ccc(C(F)(F)F)cc3)c(-c3cccc(Cl)c3)cc2c1=O	89.6	890	IC50 [4]: 1000 nM
–	COC(=O)Cn1cnc2cc(NC(=O)COCc3ccc(C(F)(F)F)cc3)c(Oc3ccccc3)cc2c1=O	50.2	–	–
–	O=C(NCCCOc1ccc(C(F)(F)F)cc1)c1cc2nc[nH]c(=O)c2cc1-c1cccc(Cl)c1	90	840	IC50 [4]: 840 nM
–	COC(=O)Cn1cnc2cc(C(=O)NCCCc3ccc(Cl)cc3)c(-c3cccc(F)c3)cc2c1=O	65.3	3240	–
–	COC(=O)Cn1cnc2cc(C(=O)NCCOCc3ccc(C(F)(F)F)cc3)c(-c3cccc(F)c3)cc2c1=O	64	3460	–
4.06	O=C(NCCCc1ccccc1)c1cc2nc[nH]c(=O)c2cc1-c1cccc(C(F)(F)F)c1	–	–	–
-0.98	COC(=O)Cn1cnc2cc(C(=O)NCCCc3ccccc3)c(-c3cccc(F)c3)cc2c1=O	–	–	–
–	O=C(NCCCc1ccc(Cl)cc1)c1cc2nc[nH]c(=O)c2cc1-c1cccc(F)c1	43.5	–	–
–	COC(=O)Cn1cnc2cc(C(=O)NCCCc3ccc(Cl)cc3)c(-c3cccc(Cl)c3)cc2c1=O	58.2	1640	–
6.6	O=C(NCCCc1ccccc1)c1cc2nc[nH]c(=O)c2cc1-c1cccc(Cl)c1	–	–	–
–	COC(=O)Cn1cnc2cc(NC(=O)COCc3ccc(C(F)(F)F)cc3)c(Oc3cccc(N4CCOCC4)c3)cc2c1=O	88.9	650	IC50 [4]: 550 nM
–	O=C(NCCOCc1ccc(C(F)(F)F)cc1)c1cc2nc[nH]c(=O)c2cc1-c1cccc(F)c1	56.1	4110	–
–	O=C(NCCOCc1ccc(C(F)(F)F)cc1)c1cc2nc[nH]c(=O)c2cc1-c1cccc(C(F)(F)F)c1	72.4	4390	–
35	O=C(NCCCc1ccc(Cl)cc1)c1cc2nc[nH]c(=O)c2cc1-c1cccc(C(F)(F)F)c1	–	–	–
–	COC(=O)Cn1cnc2cc(NC(=O)COCc3ccc(C(F)(F)F)cc3)c(Oc3ccccc3N(C)C)cc2c1=O	87.9	1650	–
13.1	COC(=O)Cn1cnc2cc(NC(=O)c3ccc(C#N)cc3)c(Oc3cccc(N(C)C)c3)cc2c1=O	–	–	–
33.5	COC(=O)Cn1cnc2cc(NC(=O)CCCOc3ccc(F)cc3)c(Oc3cccc(N(C)C)c3)cc2c1=O	–	–	–
37.6	O=C(COCc1ccc(C(F)(F)F)cc1)Nc1cc2nc[nH]c(=O)c2cc1Oc1cccc(N2CCOCC2)c1	–	–	–

Source: ChEMBL document CHEMBL4706575, “Nonpeptidic quinazolinone derivatives as dual nucleotide-binding oligomerization domain-like receptor 1/2 antagonists for adjuvant cancer chemotherapy” (Eur J Med Chem, 2020)
